From PMC10053325 (Cell chemical biology, 2020)
Positions count from the first letter of the chain named.

Assays:
[1] = tested on: isogenic HCT116 cells (SMAD4 R361H, null); experiment: Western blot of TGF-β-induced p15, p21, N-cadherin and Vimentin proteins; assay type: cell-based, human; settings: R361H mutant cells, TGF-β 10 ng/mL, compound 1 μM
Method in brief: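 Isogenic HCT116 SMAD4-null or R361H cells treated with TGF-β (10 ng/mL) and/or test compound (1 μM). Lysates run on 10% SDS-PAGE and transferred to nitrocellulose (100 V, 2 h, 4°C). Membranes blocked 1 h in 5% milk/TBST, probed overnight at 4°C, and developed by chemiluminescence. Representative of three independent experiments.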

[2] = tested on: isogenic HCT116 R361H cells; experiment: Transcriptome profiling; assay type: cell-based, human; settings: TGF-β 10 ng/mL, compound 1 μM
[3] = tested on: isogenic HCT116 R361H cells; experiment: Flow cytometry-based cell-cycle analysis; parameters: species or system human; settings: TGF-β 10 ng/mL, Ro-31-8220 1 μM, Go-6983 10 μM
Method in brief: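 Cells serum-starved 24 h, then placed in 10% FBS medium with TGF-β (10 ng/mL) and/or test compound for 24 h. Fixed in 70% ethanol overnight at 4°C, RNase-treated (1 mg/ml, 30 min, 37°C), stained with 40 μg/ml PI for 30 min. 5,000 cells per sample analysed by flow cytometry; % G1/S given as mean ± SD of three independent experiments.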

[4] = target: SMAD4^R361H interaction with R-SMADs (Homo sapiens, UniProt Q13485, R361H); experiment: R-SMADs selectivity profiling by TR-FRET; assay type: binding; settings: dose-response AUC; SMAD1/2/3/5/8
SMAD4^R361H-SMAD3 PPI [5] = target: T1, SMAD4^R361H-SMAD3 PPI (Homo sapiens, UniProt Q13485, R361H); experiment: TR-FRET assay for SMAD4^R361H/SMAD3 PPI in HEK293T cell lysate; assay type: binding; settings: primary screening, compounds 20 μM
Target sequence in this assay (Q13485 whole entry R361H): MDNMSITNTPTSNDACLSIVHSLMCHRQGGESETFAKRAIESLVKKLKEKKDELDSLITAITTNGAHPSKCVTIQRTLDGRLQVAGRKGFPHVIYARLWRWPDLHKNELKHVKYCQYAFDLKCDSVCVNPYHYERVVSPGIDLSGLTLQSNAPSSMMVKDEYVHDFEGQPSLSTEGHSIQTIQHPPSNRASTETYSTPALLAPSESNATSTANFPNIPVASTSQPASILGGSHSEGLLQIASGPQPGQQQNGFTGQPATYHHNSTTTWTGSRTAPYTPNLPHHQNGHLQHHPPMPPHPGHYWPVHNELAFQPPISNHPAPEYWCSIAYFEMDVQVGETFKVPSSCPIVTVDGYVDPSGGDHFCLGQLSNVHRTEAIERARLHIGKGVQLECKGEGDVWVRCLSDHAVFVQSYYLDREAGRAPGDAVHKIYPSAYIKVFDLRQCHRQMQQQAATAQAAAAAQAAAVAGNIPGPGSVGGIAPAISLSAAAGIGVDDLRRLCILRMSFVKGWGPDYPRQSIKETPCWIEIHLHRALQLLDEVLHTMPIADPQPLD
Target sequence in this assay (P84022 whole entry partner): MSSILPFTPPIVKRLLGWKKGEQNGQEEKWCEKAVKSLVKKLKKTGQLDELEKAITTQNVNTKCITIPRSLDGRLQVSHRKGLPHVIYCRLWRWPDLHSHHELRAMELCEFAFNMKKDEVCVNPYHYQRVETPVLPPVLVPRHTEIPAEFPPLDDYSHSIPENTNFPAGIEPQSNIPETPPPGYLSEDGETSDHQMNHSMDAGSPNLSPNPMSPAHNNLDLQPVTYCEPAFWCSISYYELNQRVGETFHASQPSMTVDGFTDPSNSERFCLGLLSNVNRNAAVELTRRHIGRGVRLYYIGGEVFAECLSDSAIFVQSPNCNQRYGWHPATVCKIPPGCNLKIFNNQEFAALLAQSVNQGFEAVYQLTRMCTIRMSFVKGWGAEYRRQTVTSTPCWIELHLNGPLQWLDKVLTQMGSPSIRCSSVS

[6] = tested on: isogenic HCT116 cells (SMAD4 WT, null, R361H); experiment: Cell viability assay; assay type: cell-based, human
Method in brief: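 Isogenic HCT116 WT, SMAD4-null and R361H cells given TGF-β (10 ng/mL), test compound, or both; vehicle/DMSO controls. CellTiter-Blue added and incubated at 37°C. Fluorescence read at Ex 545/Em 615 nm, medium-only blank subtracted, normalized to untreated controls (% C). Mean ± SD of three independent experiments; Student's t-test.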

SMAD4 WT = target: T2, SMAD4 WT (Homo sapiens, UniProt Q13485); experiment: Cellular thermal shift assay; assay type: cell-based; settings: HCT116 cells, 10 μM for 8 h, compared with the DMSO control
T2 sequence (Q13485 1-552): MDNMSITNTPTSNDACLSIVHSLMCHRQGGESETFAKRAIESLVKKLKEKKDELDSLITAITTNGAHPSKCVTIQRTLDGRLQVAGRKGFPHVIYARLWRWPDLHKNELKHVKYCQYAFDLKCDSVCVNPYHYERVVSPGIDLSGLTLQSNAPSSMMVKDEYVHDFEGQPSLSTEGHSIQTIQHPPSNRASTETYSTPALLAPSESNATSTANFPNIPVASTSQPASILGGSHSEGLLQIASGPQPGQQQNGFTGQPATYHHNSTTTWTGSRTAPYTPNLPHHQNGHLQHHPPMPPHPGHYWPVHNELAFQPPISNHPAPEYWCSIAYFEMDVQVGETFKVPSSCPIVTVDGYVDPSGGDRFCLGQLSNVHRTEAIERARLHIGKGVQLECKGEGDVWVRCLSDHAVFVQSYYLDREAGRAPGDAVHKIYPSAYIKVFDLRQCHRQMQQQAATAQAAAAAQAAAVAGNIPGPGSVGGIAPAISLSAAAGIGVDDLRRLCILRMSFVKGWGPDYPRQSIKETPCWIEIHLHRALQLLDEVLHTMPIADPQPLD
Method in brief: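 Cells at 60% confluency in 100 mm dishes given 10 μM test compound for 8 h. Pellets in PBS aliquoted and heated at 45~65 °C for 3 min, lysed by three liquid nitrogen/25 °C freeze-thaw cycles, spun 20,000g for 20 min at 4 °C. Soluble SMAD protein western-blotted with actin loading control. Thermal curves from densitometry; mean ± SD, three independent experiments.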

SMAD4^D351H/SMAD3 PPI = SMAD4^D351H/SMAD3 PPI (Homo sapiens, UniProt Q13485, D351H); experiment: GST pull-down assay of GST-SMAD4-D351H with VF-SMAD3 in cell lysate; assay type: binding; settings: versus DMSO control
Method in brief: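 HEK293T cells co-transfected with Venus-flag-SMAD3 and mutant GST-SMAD4 and lysed after 48 h in 0.5% Triton X-100 buffer (20 mM Tris-HCl, 150 mM NaCl, 5% glycerol, 2 mM EDTA). Lysate incubated with test compound 3 h rotating at 4°C, then glutathione beads 2 h at 4°C. Beads washed three times, boiled in SDS buffer, and bound SMAD3 detected by western blot.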

[7] = tested on: isogenic HCT116 R361H cells; experiment: Colony formation assay; assay type: cell-based, human; settings: TGF-β 10 ng/mL, Ro-31-8220 1 μM, Go-6983 10 μM, 15-day treatment
Method in brief: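 Single-cell suspensions seeded at 1,000 to 2,000 cells/well in 6-well plates, treated next day with TGF-β, test compound, or the combination. Agent-containing medium renewed every 3 days for 15 days. Colonies stained with crystal violet and colony area quantified from images. Mean ± SD, three independent experiments; Student's t-test.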

SMAD4^R361H-SMAD3 PPI [8] = target: T1, SMAD4^R361H-SMAD3 PPI; experiment: Endogenous co-immunoprecipitation of SMAD4 complex in RCM-1 cells; assay type: cell-based; settings: 10 μM for 8 h, endogenous proteins
Method in brief: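 RCM-1 cells in 100 mm dishes exposed to 10 μM test compound or DMSO for 8 h, then lysed in PBS by sonication. About 1.5 mg total protein per IP incubated with antibody overnight at 4 °C, then with protein […] agarose beads 4 h at 4 °C. Beads washed four times in PBS; eluates probed for SMAD3 by western blot.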
Target sequence in this assay (Q13485 whole entry R361H): as the sequence (Q13485 whole entry R361H) above
Target sequence in this assay (P84022 2-425 partner limits assumed): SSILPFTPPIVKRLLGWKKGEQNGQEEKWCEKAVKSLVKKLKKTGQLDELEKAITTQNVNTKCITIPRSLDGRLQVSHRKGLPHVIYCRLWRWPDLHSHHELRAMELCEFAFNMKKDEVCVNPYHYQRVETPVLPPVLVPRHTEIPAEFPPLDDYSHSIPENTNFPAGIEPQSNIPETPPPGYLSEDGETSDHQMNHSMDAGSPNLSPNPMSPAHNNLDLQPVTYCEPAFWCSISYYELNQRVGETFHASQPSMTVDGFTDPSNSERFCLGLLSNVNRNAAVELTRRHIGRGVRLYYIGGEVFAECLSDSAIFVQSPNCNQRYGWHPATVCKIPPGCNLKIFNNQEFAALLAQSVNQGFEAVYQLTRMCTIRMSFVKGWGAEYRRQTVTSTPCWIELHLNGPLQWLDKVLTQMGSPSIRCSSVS

SMAD4^R361H = target: T3, SMAD4^R361H (Homo sapiens, UniProt Q13485, R361H); experiment: Cycloheximide; assay type: cell-based; settings: RCM-1 cells, CHX chase
T3 sequence (Q13485 1-552 R361H): T2 sequence (Q13485 1-552) with R361H
Method in brief: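 RCM-1 cells grown 24 h in 24-well plates, then given 100 μg/mL cycloheximide with test compound or DMSO. At each time point cells scraped into 2X SDS sample buffer and boiled 5 min. Run on 10% SDS-PAGE and blotted with anti-SMAD4; SMAD4 densitometry normalized to β-actin. Performed three times.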

[9] = tested on: SMAD4/SMAD3 transcriptional activity (SBE-luc); experiment: SBE-driven luciferase reporter assay; assay type: cell-based, human; settings: isogenic HCT116 R361H cells pre-treated with compound
Method in brief: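 […] cells in 6-well plates co-transfected with SBE4-Luc (1 μg) and Renilla (0.1 μg) plasmids. After 24 h, cells pretreated 6 h with test compound, then stimulated with TGF-β for 18 h. Dual-Glo read-out as Firefly/Renilla ratio, expressed as TGF-β-induced fold-of-change; assays repeated three times.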

Chain of SMAD4^R361H interaction with R-SMADs (Q13485 whole entry R361H): as the sequence (Q13485 whole entry R361H) above
Chain of SMAD4^R361H interaction with R-SMADs (P84022 whole entry partner): as the sequence (P84022 whole entry partner) above
Chain of SMAD4^D351H/SMAD3 PPI (Q13485 whole entry D351H): as the sequence (Q13485 whole entry R361H) above, with D351H, H361R counted along it
Chain of SMAD4^D351H/SMAD3 PPI (P84022 whole entry partner): as the sequence (P84022 whole entry partner) above

SMILES	TGF-β-induced expression of p15, p21, N-cadherin and Vimentin proteins [1]	response to TGF-β in terms of DEGs [2]	sensitivity to TGF-β-induced G1/S cell-cycle arrest [3]	compound-induced TR-FRET signal for SMAD4^R361H with SMAD3 compared with other R-SMADs [4]	potentiation effect (ΔTR-FRET) compared with the DMSO control (SMAD4^R361H-SMAD3 PPI [5]) [%]	sensitivity to TGF-β-induced growth suppression (cell viability) ([6]; SMAD4 R361H cells, with TGF-β 10 ng/mL, Ro-31-8220 1 μM, Go-6983 10 μM)	growth inhibition, compound alone ([6]; SMAD4 WT, null and R361H cells, 1 μM)	increase of Tm (ΔTm) of SMAD4 WT (SMAD4 WT)	SMAD3 level in the D351H GST pull-down complex (SMAD4^D351H/SMAD3 PPI)	colony area in combination with TGF-β [7]	amount of SMAD3 in the SMAD4-R361H immune-complex (SMAD4^R361H-SMAD3 PPI [8])	SMAD4^R361H protein half-life compared with DMSO control (SMAD4^R361H)	SMAD4^R361H protein half-life (SMAD4^R361H; compound-treated)	TGF-β-induced SBE-luc activity [9]
Cn1cc(C2=C(c3cn(CCCSC(=N)N)c4ccccc34)C(=O)NC2=O)c2ccccc21 [Ro-31-8220]	significant increase	reestablished to a similar degree to that of WT cells	regained sensitivity	significantly higher	> 40	restored the sensitivity	did not result in any significant growth inhibition	but not WT or SMAD3	significantly restored	significantly decreased colony area	drastically restored	no significant difference	about 2 h	restored to a level similar to that of the WT cells
COc1ccc2c(c1)c(C1=C(c3c[nH]c4ccccc34)C(=O)NC1=O)cn2CCCN(C)C [Go-6983]				significantly higher	> 40				significantly restored	A similar effect				
